Laboratory results from ChEMBL document CHEMBL1782042, “Efficient microwave-assisted synthesis and antitumor activity of novel 4,4'-methylenebis[2-(3-aryl-4,5-dihydro-1H-pyrazol-5-yl)phenols]” (Eur J Med Chem, 2011).

Tests used:
[1] = tested on: HOP-92; assay: Cytotoxicity against human HOP92 cells; format: cell-based
Procedure, shortened: (§1)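 NCI 60 human tumour cell line screen, second stage at five concentrations (100, 10, 1.0, 0.1 and 0.01 μM). Continuous drug exposure for 48 h, with cell growth estimated by sulforhodamine B protein staining. GI50 is the drug concentration giving a 50% reduction in net protein increase relative to control cells over the incubation.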

[2] = tested on: MCF7; assay: Anticancer activity against human MCF7 cells after 48 hrs by sulforhodamine B assay; format: functional; details: MCF7, 48 h
Procedure, shortened: (§2)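 NCI 60-cell-line in vitro screen, second stage: five concentration levels (100, 10, 1.0, 0.1 and 0.01 μM) with 48 h continuous drug exposure. Cell growth was estimated by sulforhodamine B protein staining. GI50 is the drug concentration that gives a 50% reduction in net protein increase relative to control cells over the incubation.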

[3] = tested on: RPMI-8226; assay: Anticancer activity against human RPMI8226 cells after 48 hrs by sulforhodamine B assay; format: functional; details: RPMI-8226, 48 h; procedure, shortened: as §2
[4] = tested on: Hs-578T; assay: Cytotoxicity against human Hs578T cells; format: cell-based; procedure, shortened: as §1
[5] = tested on: SNB-19; assay: Cytotoxicity against human SNB19 cells; format: cell-based
Procedure, shortened: (§3)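 NCI 60 human tumour cell line screen; five concentration levels (100, 10, 1.0, 0.1 and 0.01 μM), 48 h continuous drug exposure. Cell growth estimated by sulforhodamine B (SRB) protein staining. GI50 taken as the drug concentration giving a 50% reduction in net protein increase relative to control cells over the incubation.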

[6] = tested on: RXF 393; assay: Cytotoxicity against human RXF393 cells; format: cell-based; procedure, shortened: as §1
[7] = tested on: HCT-116; assay: Anticancer activity against human HCT116 cells after 48 hrs by sulforhodamine B assay; format: functional; details: HCT-116, 48 h; procedure, shortened: as §2
[8] = tested on: A549; assay: Anticancer activity against human A549 cells after 48 hrs by sulforhodamine B assay; format: functional; details: A549, 48 h; procedure, shortened: as §2
[9] = tested on: UO-31; assay: Anticancer activity against human UO31 cells after 48 hrs by sulforhodamine B assay; format: functional; details: UO-31, 48 h
Procedure, shortened: (§4)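 NCI 60-cell-line screen, second stage. Five concentration levels (100, 10, 1.0, 0.1 and 0.01 μM), 48 h continuous drug exposure. Cell growth was estimated by sulforhodamine B protein staining. GI50 is the concentration giving a 50% reduction in net protein increase relative to control cells over the drug incubation. Compounds entered this stage after an earlier single-dose screen.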

[10] = tested on: NCI-H460; assay: Anticancer activity against human NCI-H460 cells after 48 hrs by sulforhodamine B assay; format: functional; details: NCI-H460, 48 h; procedure, shortened: as §2
[11] = tested on: SK-MEL-5; assay: Anticancer activity against human SK-MEL-5 cells after 48 hrs by sulforhodamine B assay; format: functional; details: SK-MEL-5, 48 h; procedure, shortened: as §2
[12] = tested on: SK-MEL-2; assay: Cytotoxicity against human SK-MEL-2 cells; format: cell-based; procedure, shortened: as §1
[13] = tested on: NCI-H23; assay: Cytotoxicity against human NCI-H23 cells; format: cell-based; procedure, shortened: as §1
[14] = tested on: HCT-15; assay: Cytotoxicity against human HCT15 cells; format: cell-based; procedure, shortened: as §1
[15] = tested on: MDA-MB-468; assay: Anticancer activity against human MDA-MB-468 cells after 48 hrs by sulforhodamine B assay; format: functional; details: MDA-MB-468, 48 h; procedure, shortened: as §2
[16] = tested on: T47D; assay: Anticancer activity against human T47D cells after 48 hrs by sulforhodamine B assay; format: functional; procedure, shortened: as §4
[17] = tested on: ACHN; assay: Cytotoxicity against human ACHN cells; format: cell-based; procedure, shortened: as §1
[18] = tested on: SN12C; assay: Cytotoxicity against human SN12C cells; format: cell-based; procedure, shortened: as §3
[19] = tested on: NCI-H522; assay: Anticancer activity against human NCI-H522 cells after 48 hrs by sulforhodamine B assay; format: functional; details: NCI-H522, 48 h; procedure, shortened: as §2
[20] = tested on: HOP-62; assay: Anticancer activity against human HOP62 cells after 48 hrs by sulforhodamine B assay; format: functional; details: HOP-62, 48 h; procedure, shortened: as §2
[21] = tested on: K562; assay: Cytotoxicity against human K562 cells; format: cell-based; procedure, shortened: as §1
[22] = tested on: BT-549; assay: Cytotoxicity against human BT549 cells; format: cell-based; procedure, shortened: as §1
[23] = tested on: HOP-62; assay: Cytotoxicity against human HOP62 cells; format: cell-based; procedure, shortened: as §1
[24] = tested on: K562; assay: Anticancer activity against human K562 cells after 48 hrs by sulforhodamine B assay; format: functional; details: K562, 48 h; procedure, shortened: as §2
[25] = tested on: RXF 393; assay: Anticancer activity against human RXF393 cells after 48 hrs by sulforhodamine B assay; format: functional; details: RXF 393, 48 h; procedure, shortened: as §2
[26] = tested on: LOX IMVI; assay: Anticancer activity against human LOXIMVI cells after 48 hrs by sulforhodamine B assay; format: functional; procedure, shortened: as §2
[27] = tested on: NCI-H522; assay: Cytotoxicity against human NCI-H522 cells; format: cell-based; procedure, shortened: as §1
[28] = tested on: ACHN; assay: Anticancer activity against human ACHN cells after 48 hrs by sulforhodamine B assay; format: functional; procedure, shortened: as §2
[29] = tested on: SN12C; assay: Anticancer activity against human SN12C cells after 48 hrs by sulforhodamine B assay; format: functional; procedure, shortened: as §2
[30] = tested on: SNB-75; assay: Cytotoxicity against human SNB75 cells; format: cell-based; procedure, shortened: as §3
[31] = tested on: OVCAR-8; assay: Anticancer activity against human OVCAR8 cells after 48 hrs by sulforhodamine B assay; format: functional; details: OVCAR-8, 48 h; procedure, shortened: as §2
[32] = tested on: RPMI-8226; assay: Cytotoxicity against human RPMI8226 cells; format: cell-based; procedure, shortened: as §1
[33] = tested on: NCI-H226; assay: Anticancer activity against human NCI-H226 cells after 48 hrs by sulforhodamine B assay; format: functional; details: NCI-H226, 48 h; procedure, shortened: as §2

SMILES: Cc1ccc(C2=NNC(c3cc(Cc4ccc(O)c(C5CC(c6ccc(C)cc6)=NN5)c4)ccc3O)C2)cc1 (stereo not drawn)
- LC50 [1]: > 100 µM
- GI50 [2]: 3.3 µM
- GI50 [3]: 9.89 µM
- LC50 [4]: > 100 µM
- LC50 [5]: > 100 µM
- LC50 [6]: > 100 µM
- GI50 [7]: 4.11 µM
- GI50 [8]: 6.84 µM
- GI50 [9]: 4.29 µM
- GI50 [10]: 4.88 µM
- GI50 [11]: 1.76 µM
- LC50 [12]: > 100 µM
- LC50 [13]: > 100 µM
- LC50 [14]: > 100 µM
- GI50 [15]: 2.97 µM
- GI50 [16]: 4.61 µM
- LC50 [17]: > 100 µM
- LC50 [18]: > 100 µM
- GI50 [19]: 3.64 µM
- GI50 [20]: 8.64 µM
- LC50 [21]: > 100 µM
- LC50 [22]: > 100 µM
- LC50 [23]: > 100 µM
- GI50 [24]: 7.73 µM
- GI50 [25]: 4.18 µM
- GI50 [26]: 7.38 µM
- LC50 [27]: > 100 µM
- GI50 [28]: 5.56 µM
- GI50 [29]: 8.84 µM
- LC50 [30]: > 100 µM
- GI50 [31]: 6.36 µM
- LC50 [32]: > 100 µM
- GI50 [33]: 8.28 µM
